According to ChEMBL document CHEMBL1909527, “Asymmetric synthesis and biological evaluation of N-cyclohexyl-4-[1-(2,4-dichlorophenyl)-1-(p-tolyl)methyl]piperazine-1-carboxamide as hCB1 receptor antagonists” (Eur J Med Chem, 2011):
Activity calls are given as the source filed them. The calls are words filed in the database; no cut-off is given here.

What was measured:
[1] = Half life in Sprague-Dawley rat at 10 mg/kg, po by LC/MS/MS analysis; format: ADME, organism-based; design: dose 10 mg/kg, route oral; conditions: in vivo
In short: (§1)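 Sprague-Dawley rats dosed orally at 10 mg/kg; blood drawn at various time points into lithium heparin tubes, centrifuged, plasma stored at −20 °C until analysis. Values are mean ± SEM of at least three experiments.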

[2] = Cmax in Sprague-Dawley rat at 10 mg/kg, po by LC/MS/MS analysis; format: ADME, organism-based; design: dose 10 mg/kg, route oral; conditions: in vivo; in short: as §1
[3] = Oral bioavailability in Sprague-Dawley rat at 10 mg/kg by LC/MS/MS analysis; format: ADME, organism-based; conditions: in vivo; in short: as §1
[4] = Ratio of drug level in brain to plasma in Sprague-Dawley rat at 10 mg/kg, po measured 9 hrs post dose by LC/MS/MS analysis; format: ADME, organism-based; design: dose 10 mg/kg, route oral; conditions: read-out: BPR
In short: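 Rats given 10 mg/kg orally and sacrificed at 3, 5 and 9 h post-dose; whole brain and blood collected and stored at −20 °C; brain/plasma ratio reported at 9 h. Mean ± SEM, at least three experiments.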

[5] = AUC (0 to infinity) in Sprague-Dawley rat at 10 mg/kg, po by LC/MS/MS analysis; format: ADME, organism-based; design: time infinity, dose 10 mg/kg, route oral; conditions: plasma; in short: as §1
[6] = Tmax in Sprague-Dawley rat at 10 mg/kg, po by LC/MS/MS analysis; format: ADME, organism-based; design: dose 10 mg/kg, route oral; conditions: in vivo; in short: as §1
Cannabinoid receptor 1 [7] = target: T1, Cannabinoid receptor 1 (Homo sapiens, UniProt P21554); experiment: Antagonist activity at human CB1 receptor expressed in CHO cells coexpressing Galpha15/16 assessed as inhibition of CP55940-induced Ca2+ release after 10 mins by micro plate reader assay; format: functional, cell-based
In short: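 CHO-hCB1 cells co-expressing Gα15/16 loaded with fluo-4 AM in HBSS (with […] sulfinpyrazone, pH 7.4) at 37 °C for 50 min, washed, then given test compound at various concentrations (DMSO final 1%) for 10 min at room temperature before CP55940 addition; intracellular calcium read at ex 485/em 525 nm. Triplicate; IC50 from dose-response curves, mean ± SEM, n = 3.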

Mus musculus [8] = experiment: Antiobesity activity in diet-induced obese C57BL/6J mouse assessed as reduction of body weight at 10 mg/kg, po qd for 35 days; format: functional, organism-based; design: dose 10 mg/kg
In short: (§2)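 DIO mice aged 20–24 weeks, kept on high-fat diet throughout, group-housed at 25 °C on a 12 h/12 h light-dark cycle, conditioned to water gavage for 5 days. Dosed orally once daily for 35 days with vehicle (0.1% Tween 80) or compound at 10 mg/kg, 1 h before dark cycle; n = 9–10/group. Food intake and body weight measured weekly; visceral fat mass at study end.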

Cannabinoid receptor 2 = Cannabinoid receptor 2 (Homo sapiens, UniProt P34972); experiment: Displacement of [3H]-CP-55940 from human CB2 receptor expressed in CHO cells pretreated for 10 mins measured after 3 hrs by scintillation counting; format: cell-based
In short: (§3)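 Whole-cell binding in CHO cells stably expressing hCB1 or hCB2, serum-starved in serum-free F12 for 3 h, pretreated with varying compound concentrations 10 min, then [3H]-CP-55940 added; 3 h at 37 °C. Cells washed 5× with warm PBS, lysed in PBS/1% SDS, bound radioactivity counted. Triplicate; Ki from nonlinear-regression IC50 via Cheng-Prusoff; mean ± SEM, n = 3 independent experiments.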

Mus musculus [9] = experiment: Antiobesity activity in diet-induced obese C57BL/6J mouse assessed as reduction in food intake at 10 mg/kg, po qd for 35 days; format: functional, organism-based; design: dose 10 mg/kg; in short: as §2
Cannabinoid receptor 1 [10] = target: T1, Cannabinoid receptor 1; experiment: Displacement of [3H]-CP-55940 from human CB1 receptor expressed in CHO cells pretreated for 10 mins measured after 3 hrs by scintillation counting; format: cell-based; in short: as §3
Mus musculus [11] = experiment: Antiobesity activity in diet-induced obese C57BL/6J mouse assessed as reduction in visceral fat mass at 10 mg/kg, po qd for 35 days; format: functional, organism-based; design: dose 10 mg/kg; in short: as §2

T1 sequence (P21554 whole entry): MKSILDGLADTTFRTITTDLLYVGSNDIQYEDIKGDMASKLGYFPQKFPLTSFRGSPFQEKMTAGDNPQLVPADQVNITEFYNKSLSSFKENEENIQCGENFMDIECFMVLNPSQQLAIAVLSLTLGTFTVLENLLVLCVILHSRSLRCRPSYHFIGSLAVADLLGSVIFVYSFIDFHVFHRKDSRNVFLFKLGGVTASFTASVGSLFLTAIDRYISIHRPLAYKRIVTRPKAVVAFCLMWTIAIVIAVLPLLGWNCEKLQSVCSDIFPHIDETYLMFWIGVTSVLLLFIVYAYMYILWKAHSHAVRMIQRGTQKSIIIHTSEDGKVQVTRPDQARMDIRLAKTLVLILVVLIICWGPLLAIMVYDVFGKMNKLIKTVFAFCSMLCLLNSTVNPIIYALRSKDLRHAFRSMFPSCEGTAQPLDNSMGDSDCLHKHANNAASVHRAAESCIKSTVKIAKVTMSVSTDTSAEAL
Sequence of Cannabinoid receptor 2 (P34972 whole entry): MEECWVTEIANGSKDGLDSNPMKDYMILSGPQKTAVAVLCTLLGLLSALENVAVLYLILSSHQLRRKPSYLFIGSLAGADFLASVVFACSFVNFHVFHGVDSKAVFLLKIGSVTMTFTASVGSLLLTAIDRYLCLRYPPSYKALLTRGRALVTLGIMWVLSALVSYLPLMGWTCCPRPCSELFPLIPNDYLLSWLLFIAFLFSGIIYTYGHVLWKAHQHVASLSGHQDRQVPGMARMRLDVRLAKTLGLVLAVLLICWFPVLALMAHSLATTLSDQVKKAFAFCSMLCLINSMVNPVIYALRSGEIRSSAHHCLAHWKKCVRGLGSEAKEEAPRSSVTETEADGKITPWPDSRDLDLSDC

| Compound | half-life [1] [h] | Cmax [2] [ng/mL] | bioavailability [3] [%] | Kp at 9 h [4] | AUC(0-inf) [5] [ng·h/mL] | Tmax [6] [h] | IC50 (Cannabinoid receptor 1 [7]) [nM] | Activity (Mus musculus [8]) | Ki (Cannabinoid receptor 2) [nM] | Activity (Mus musculus [9]) | Ki (Cannabinoid receptor 1 [10]) [nM] | Activity (Mus musculus [11]) |
| --- | --- | --- | --- | --- | --- | --- | --- | --- | --- | --- | --- | --- |
| Cc1ccc(C(c2ccc(Cl)cc2Cl)N2CCN(C(=O)NC3CCCCC3)CC2)cc1 (racemic) | 2.3 | 180 | 8 | 0.91 | 883 | 2.4 | – | – | – | – | – | – |
| Cc1ccc([C@H](c2ccc(Cl)cc2Cl)N2CCN(C(=O)NC3CCCCC3)CC2)cc1 | 3.8 | 116 | 15 | 0.88 | 655 | 1.2 | 0.9 | Active | 227 | inactive | 0.2 | Active |
| Cc1ccc([C@@H](c2ccc(Cl)cc2Cl)N2CCN(C(=O)NC3CCCCC3)CC2)cc1 | 3.4 | 128 | 6 | 1.42 | 695 | 1.3 | 21.5 | inactive | 242 | inactive | 1.1 | – |
